Data on one compound can be found in paper PMC6945491 (Biomaterials, 2019).

The subject of one series is HIV-1NL4–3-eGFP. The experiment in a line: EC50 by HIV-1 RT activity in infected CEM-CD4+ T cells. It counts as cell-based. The note with it: Human immunodeficiency virus 1, T-cell, 240 h, read-out: EC50 (RT activity).
Series [1] has as its system HIV-1ADA. The experiment in a line: EC50 by HIV-1 RT activity in infected MDM. Format: cell-based. The note with it: Human immunodeficiency virus 1, 240 h, read-out: EC50 (RT activity). The procedure, abridged:
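Human MDM (80,000 cells/well) pretreated 60 min with test compound or parent drug. Infected with HIV-1ADA at MOI 0.1 for 4 h, then cultured 10 days at the same drug concentration with half-medium changes every other day. Supernatant RT activity measured on day 10. EC50 fitted by sigmoidal 4-point logarithmic regression; triplicate.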

A short description of series [2]: Pharmacokinetics and biodistribution in rats. The note with it: single IM 75 mg/kg, after one day, limit of quantitation, data not shown.
A further series relates to MDM. As to the kind of experiment: Drug uptake and 3TC-TP formation in MDM. Format: cell-based, human. As to conditions: 100 μM, over 24 h. The procedure, abridged: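 Human monocytes differentiated 7–10 days in DMEM with 10% heat-inactivated pooled human serum and 1,000 U/ml M-CSF at 37°C, 5% CO2. MDM exposed to 100 μM nanoformulated prodrug or parent drug. At sampling, cells washed twice in PBS, scraped, counted and pelleted. Pellets extracted in methanol with sonication, then drug measured by LC-MS/MS. 3TC-TP quantified by an established protocol. Triplicate.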

The subject of series [3] is HIV-1ADA. The experiment in a line: Long-term antiretroviral efficacy in MDM. It counts as cell-based. As to conditions: 8 h 100 μM, HIV-1ADA challenge. The procedure, abridged:
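MDM loaded 8 h with 100 μM test compound or parent drug, washed with PBS and kept drug-free with half-medium exchanges every other day. Challenged with HIV-1ADA (MOI 0.1) at days 1–30 after loading, then virus medium replaced. Ten days later medium RT activity was expressed as % of infected untreated cells. Cells fixed in 4% paraformaldehyde and HIV-1 p24 immunostained.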

pEC50: −log10 of the molar value.

One may read the pEC50 as the EC50 on a negative log10 scale, so that one unit is a factor of ten. On to `Nc1ccn([C@H]2CS[C@@H](CO)O2)c(=O)n1` [3TC, 2’,3’-Dideoxy-3’-Thiacytidine], for which the pEC50 is 7.45 with HIV-1NL4–3-eGFP and 7.71 in the series with HIV-1ADA [1]. In series [2], the “drug levels in plasma and tissues” value was ≤ 0.05 ng/mL. The intracellular drug concentration in the series on MDM is reported as < 0.5 μg/10^6 cells. Moreover, the “time of viral breakthrough after treatment” value with HIV-1ADA [3] was “within one day”.
